Sampled rows, rich in hits. Any-hit rate of the full collection: about 2.3%.
TRPC4 block – inhibitors of mouse TRPC4 channel, primary screen, Fluo4 calcium, HEK293 TRPC4beta/mu-opioid cells; Short transient receptor potential channel 4 (Mus musculus), Q9QUQ5; DAMGO-evoked Fluo4 calcium flux; hits give low values; B-score at 10 µM; 0.39% of 300,000 active;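 active means B-score over 3 SD under the library average, no early fluorescence shift, positive overall ratio signal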
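Test system – stable TRPC4beta/mu-opioid receptor HEK293 cells · Probe or stimulus – DAMGO, a submaximal dose followed by a maximal one · Dosing – one concentration per compound · Signal – Fluo4 calcium fluorescence by kinetic imaging, 5 s 1 Hz baseline · Evaluation – per-well B score of integrated baseline-normalized Fluo4 ratio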
TRPC4 act – activators of mouse TRPC4 channel, primary screen, Fluo4 calcium, HEK293 TRPC4beta/mu-opioid cells. B-score at 10 µM. Fluo4 calcium fluorescence; hits give high values. Short transient receptor potential channel 4 (Mus musculus), Q9QUQ5. 0.49% of 310,000 active;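 active means B-score above 5 SD of library B-scores, and initial fluorescence ratio not above library mean plus 5 SD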;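 further: positive B-score marks a calcium rise read as TRPC4 activation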
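Assay system – TRPC4beta and mu-opioid receptor HEK293 stable cells · Measured by – Fluo4 fluorescence, kinetic · Schedule – dye loading 45 min room temperature, 110 s kinetic read · Read-out – B-scored integrated calcium fluorescence ratio · Controls – buffer and maximal DAMGO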
TRPC6 inh – mouse TRPC6 channel inhibitors, primary screen, cell-based, HEK293, membrane potential dye | B-score at 10 µM | 1.1% of 310,000 active | Short transient receptor potential channel 6 (Mus musculus), Q61143 | ACh-evoked depolarization; hits give low values | AID 2553, 2010;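 active means B-score under library mean minus 3 SD, initial fluorescence not abnormally high, positive integrated signal ratio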;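 further: B-score derived from integrated fluorescence ratio over the kinetic read; more negative B-score means stronger inhibition of depolarization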
TRPC6 act – mouse TRPC6 channel activators, primary screen, cell-based, HEK293, membrane potential dye; 0.13% of 310,000 active; HEK293-TRPC6 membrane potential dye fluorescence; hits give high values; B-score at 10 µM;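 active means B-score of the integrated fluorescence ratio above library mean plus 3 SD, and starting fluorescence ratio within library mean plus 5 SD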;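 further: higher score means more depolarization so channel activation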
TRPC4 PAM – positive allosteric modulators of TRPC4, primary screen, cell-based, mouse TRPC4beta, HEK293 mu-opioid, Fluo-4 calcium; Short transient receptor potential channel 4 (Mus musculus), Q9QUQ5; DAMGO EC20, Fluo-4 Ca2+ flux; hits give high values; B-score at 10 µM; 0.42% of 310,000 active; AID 2227, 2009;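 active means B-score of calcium response area above 5 SD of library B-scores, with initial fluorescence ratio within 5 SD of library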
TRPC4 sel inh 2 – second check of whether TRPC6 inhibitors also affect mouse TRPC4; shares compounds with TRPC6 inh; HEK293 TRPC4/MOR, membrane potential dye fluorescence; channel activated by saturating DAMGO dose; inhibition, % at 10 µM; 42% of 920 active; AID 2776;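 active means compounds whose fluorescence signal differed from control wells by over 3 SD, either direction, in both duplicate plates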
TRPC4 spec – mouse TRPC4 modulation by TRPC6 hits, confirmation, selectivity assay for TRPC6 inhibitor project, cell-based, HEK293 TRPC4/mu-opioid, membrane potential dye; shares compounds with TRPC6 inh; membrane potential fluorescence; activity change, negative = inhibition, % at 10 µM; 61% of 920 active; AID 2777, 2010;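 active means rise or fall in signal beyond 3 SD of buffer-only wells in both replicate plates, either sign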;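 further: integrated kinetic ratio of fluorescence range over baseline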
HEK293 MPD ctr 2-1 – nonspecific membrane potential effects, parental HEK293, confirmation, counter-screen for TRPC6 inhibitor project, cell-based, second counter screen; 31% of 920 active; AID 2779, 2010; shares compounds with TRPC6 inh; signal change vs control, % at 10 µM; parental HEK293 membrane potential dye fluorescence; maximal acetylcholine challenge after compound addition;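 active means membrane potential signal moving either way by over 3 SD of the maximum-effect control, in both duplicate plates, meaning non-specific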
HEK293 MPD ctr-1 – membrane potential modulation in parental HEK293, confirmation, counter-screen for TRPC6 inhibitor project, cell-based; shares compounds with TRPC6 inh; parental HEK293 membrane potential dye fluorescence; membrane potential signal change, % at 10 µM; 60% of 920 active; AID 2780, 2010;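 active means membrane potential signal shifting up or down by more than 3 SD of buffer-only wells, on both duplicate plates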
HEK293 MPD ctr-2 – parental HEK293 membrane potential modulation, confirmation, counter-screen for TRPC6 modulator project, cell-based; shares compounds with TRPC6 inh; membrane potential dye fluorescence; membrane potential signal change, % at 10 µM; 51% of 2,400 active;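 active means membrane potential signal moves up or down beyond 5 SD from buffer-only wells, on both duplicate plates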
HEK293 MPD ctr 2-2 – second check of TRPC6 modulator effects in parental HEK293 cells. shares compounds with TRPC6 inh. membrane potential dye fluorescence; after compound, maximal acetylcholine stimulation. inhibition, % at 10 µM. 14% of 2,400 active;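 active means membrane potential signal drops by more than 5 SD from the mean control signal, in both duplicate plates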
TRPC4/MOR mod – TRPC4 modulation by TRPC6 hit compounds, confirmation, selectivity assay for TRPC6 modulator project, cell-based, HEK293 TRPC4/mu-opioid, membrane potential dye, mouse. shares compounds with TRPC6 inh. membrane potential fluorescence. percent change from control (negative = decrease, positive = increase), % at 10 µM. 69% of 2,400 active;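 active means membrane potential signal moved up or down beyond 5 SD of buffer control wells, in both duplicate plates, actives on both sides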
TRPC4 ctr inh 2 – second check of whether TRPC6 modulators also affect mouse TRPC4; shares compounds with TRPC6 inh; HEK293 TRPC4/mu-opioid, membrane potential dye fluorescence; stimulated with maximal-effect DAMGO; inhibition, % at 10 µM; 55% of 2,400 active; AID 488928;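 active means drop in membrane potential signal beyond 5 SD of the control wells in both duplicate plates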;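 further: TRPC4 counter screen for TRPC6 hits run under conditions tuned for TRPC6 not TRPC4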
TRPC6 inh conf – mouse TRPC6 channel inhibitors, confirmation, HEK293 cells, membrane potential dye, duplicate. inhibition, % at 10 µM. 43% of 3,300 active. ACh-evoked depolarization. shares compounds with TRPC6 inh;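 active means fluorescence ratio falls more than 5 SD below the full-stimulation control mean, in both duplicate runs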;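 further: integrated fluorescence ratio of peak minus minimum over baseline after agonist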
TRPC6 act conf – mouse TRPC6 channel activators, confirmation, HEK293 cells, membrane potential dye, duplicate; HEK293-TRPC6 membrane potential dye fluorescence, FDSS; activation, % at 10 µM; 11% of 2,800 active; shares compounds with TRPC6 inh;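 active means ratio signal rise beyond 5 SD above unstimulated control wells' mean, seen in both duplicate runs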
Each line names hits and unclear results; the compound was inactive in the other large screens (follow-up assays come after a bar, where shown).

Oc1ccc(CN2CCc3ccccc3C2)c2cccnc12	TRPC4 block -5, TRPC6 inh -7.3 | TRPC4 sel inh 2 49% | TRPC4 spec 2.4% | HEK293 MPD ctr 2-1 inactive | HEK293 MPD ctr-1 5.0% | TRPC6 inh conf inactive | TRPC6 act conf inactive
Cc1nc(C)c(CCNC(=O)c2ccccc2)s1	TRPC6 inh -6.05 | HEK293 MPD ctr-2 inactive | HEK293 MPD ctr 2-2 inactive | TRPC4/MOR mod inactive | TRPC4 ctr inh 2 inactive | TRPC6 inh conf inactive | TRPC6 act conf inactive
COc1cc(OC)c2ccc(=O)oc2c1C(CCN1CCCC(C)C1)c1ccc(N(C)C)cc1 (centres undefined)	TRPC6 inh -5.72 | HEK293 MPD ctr-2 -112.5% | HEK293 MPD ctr 2-2 inactive | TRPC4/MOR mod -26.0% | TRPC4 ctr inh 2 70.0% | TRPC6 inh conf 49.0% | TRPC6 act conf inactive
COc1cccc(Cn2c(Oc3cccc(C)c3)nc3c2c(=O)n(C)c(=O)n3C)c1	none
CCCN(c1ccccc1F)S(=O)(=O)c1cc(-c2cc(C)no2)ccc1OC	none
Cc1cccc(NC(=O)N2CCCCCC2)c1	none
CCCCOC(=O)C[N+](C)(C)CCOC1CC2CCC1(C)C2(C)C (centres undefined)	TRPC6 inh -5.2 | HEK293 MPD ctr-2 99% | HEK293 MPD ctr 2-2 inactive | TRPC4/MOR mod 23% | TRPC4 ctr inh 2 inactive | TRPC6 inh conf 38%
Cc1cc(C)nc(SCc2ccc(C(=O)N/N=C3\CCCC(=O)C3)cc2)n1	none
CC1(C)Cc2c(sc(NC(=O)C(=O)N3CCCC3)c2C#N)CO1	none
CCC(=O)NC(=S)Nc1ccc(NC(=O)COc2ccc(Cl)c(C)c2)cc1	none
N=c1c2c(ncn1Cc1ccco1)Oc1c(ccc3ccccc13)C2c1ccccc1 (centres undefined)	none

Screening results as filed in PubChem.
